Entries after “also recorded” stand apart in the source; their conditions may differ. Where two headings read alike, the source gives them in different places.
Experiments:
[1] = system: adult patients with advanced solid tumors; experiment: Dose escalation: DLT, MTD and recommended dose for expansion; assay type: in vivo, human
Procedure, shortened: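 Escalation was guided by an adaptive Bayesian hierarchical logistic regression model with escalation-with-overdose-control. Dosing started at 100 μg and tested 100, 200, 400 and 600 μg intratumoral TLR-7 agonist biweekly, alone or with anti-PD-1 antibody 400 mg IV on day 1 of each 28-day cycle. AEs were graded by CTCAE v4.03. All treated patients formed the safety set. Data cut-off was 30 June 2022.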

advanced solid tumors [2] = experiment: Antitumor activity per RECIST v1.1; assay type: in vivo, human
Procedure, shortened: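 Open-label phase I/Ib in adults (≥18 y, ECOG ≤2, RECIST-measurable disease, progressed on or intolerant to standard care). The TLR-7 agonist, 100-600 μg, was given intratumorally on days 1 and 15 of 28-day cycles 1-2 and 5-6, with a pause in cycles 3-4. Combination patients also received anti-PD-1 antibody 400 mg IV over 30 min Q4W. ORR and DCR (CR+PR+SD) are given with 90% Clopper–Pearson exact CIs. PFS uses Kaplan–Meier with median, 90% CI and landmark rates.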

[3] = system: adult patients with advanced solid tumors
[4] = Serum pharmacokinetics after intratumoral LHC165, LC-MS/MS, non-compartmental; assay type: in vivo, human
Procedure, shortened: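 Serum concentrations of the TLR-7 agonist were measured by validated LC-MS/MS after intratumoral dosing at 100-600 μg Q2W. Dosing was alone or with anti-PD-1 antibody 400 mg IV Q4W. Parameters (Cmax, AUClast, terminal t½) were derived by non-compartmental analysis on C1D1 and C2D15. Geometric CV% was reported.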

advanced solid tumors [5] = experiment: Antitumor activity per iRECIST; assay type: in vivo, human; conditions: all patients, groups pooled
Procedure, shortened: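 Adults with advanced solid tumours received the TLR-7 agonist intratumorally, 100-600 μg on days 1 and 15 of 28-day cycles 1-2 and 5-6, alone or with anti-PD-1 antibody 400 mg IV Q4W. Response was assessed per iRECIST. iORR and iDCR are given with 90% Clopper–Pearson exact CIs. iPFS was estimated by Kaplan–Meier with median, 90% CI and 3-24-month rates, summarised by treatment group.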

[6] = Aluminum level monitoring; assay type: in vivo, human; conditions: for Aluminum level, mean (standard deviation): baseline 0.26 (0.088)
[7] = system: patients with solid tumors; conditions: IT; including grade 3/4 cytokine release syndrome, pyrexia, fatigue, chills, decreased lymphocyte count, nausea, injection-site pain; cited from earlier work
[8] = system: advanced anaplastic thyroid carcinoma; conditions: immune-related response criteria; cited from earlier work
[9] = RECIST v1.1, all patients N = 45 (SA and combination groups pooled)
[10] = RECIST v1.1, all patients, groups pooled
[11] = RECIST v1.1, by treatment group
[12] = RECIST v1.1, by treatment group (SA n = 21; combination n = 24)
[13] = all grades, all patients N = 45 (SA and combination groups pooled)
[14] = all grades, by treatment group (SA n = 21; combination n = 24)
[15] = grade ≥3, all patients N = 45 (SA and combination groups pooled)
[16] = grade ≥3, by treatment group (SA n = 21; combination n = 24)
[17] = overall, 45 patients, groups pooled

Q: With `Cc1cc(OCCOCCC(F)(F)P(=O)(O)O)ccc1CCc1cnc2c(N)nc3cc(CCC(=O)O)ccc3c2c1` [LHC165] as the molecule, how does the MTD ([1]; LHC165 100-600 μg biweekly IT, SA and with spartalizumab 400 mg Q4W) read?
A: No maximum tolerated dose was reached; also recorded: not reached

Q: What about the “Recommended dose for expansion (RDE)” value ([1]; biweekly IT, as SA and in combination with spartalizumab 400 mg Q4W) of the same molecule?
A: 600 µg

Q: And the “DLTs observed during dose escalation” value ([1]; combination: two episodes of grade 3 pancreatitis at LHC165 400 μg)?
A: No DLTs

Q: What about the “Median PFS” value (advanced solid tumors [2]; RECIST v1.1, Kaplan–Meier, by treatment group, listed as LHC165 SA) of the same molecule?
A: 1.4 months

Q: What about the “Best overall response: CR” value (advanced solid tumors [2]; [9]) of the same molecule?
A: 0 n (%)

Q: What about the “Best overall response: PD” value (advanced solid tumors [2]; [9]) of the same molecule?
A: 27 (60.0) n (%)

Q: And the “Best overall response: PR” value (advanced solid tumors [2]; [9])?
A: 3 (6.7) n (%)

Q: And the “Best overall response: SD” value (advanced solid tumors [2]; [9])?
A: 5 (11.1) n (%)

Q: What about the “Best overall response: Unknown” value (advanced solid tumors [2]; [9]) of the same molecule?
A: 10 (22.2) n (%)

Q: What about the “DCR (CR + PR + SD)” value (advanced solid tumors [2]; [9]) of the same molecule?
A: 8 (17.8) n (%)

Q: And the “ORR (CR + PR)” value (advanced solid tumors [2]; [9])?
A: 3 (6.7) n (%)

Q: What about the “DCR / disease control” value (advanced solid tumors [2]; [10]) of the same molecule?
A: 17.8%

Q: And the “ORR (CR + PR) across all tumor types” value (advanced solid tumors [2]; [10])?
A: 6.7%

Q: And the “Best overall response PD” value (advanced solid tumors [2]; [11])?
A: 66.7%

Q: And the “Best overall response PR” value (advanced solid tumors [2]; [11])?
A: 4.8%

Q: And the “Best overall response unknown (UNK)” value (advanced solid tumors [2]; [11])?
A: 28.6%

Q: And the “Best overall response: CR” value (advanced solid tumors [2]; [12])?
A: 0 n (%)

Q: What about the “Best overall response: PD” value (advanced solid tumors [2]; [12]) of the same molecule?
A: 14 (66.7) n (%)

Q: What about the “Best overall response: PR” value (advanced solid tumors [2]; [12]) of the same molecule?
A: 1 (4.8) n (%)

Q: What about the “Best overall response: SD” value (advanced solid tumors [2]; [12]) of the same molecule?
A: 0 n (%)

Q: What about the “Best overall response: Unknown” value (advanced solid tumors [2]; [12]) of the same molecule?
A: 6 (28.6) n (%)

Q: And the “DCR (CR + PR + SD)” value (advanced solid tumors [2]; [12])?
A: 1 (4.8) n (%)

Q: And the “ORR (CR + PR)” value (advanced solid tumors [2]; [12])?
A: 1 (4.8) n (%)

Q: And the “DOR, median (range)” value (advanced solid tumors [2]; RECIST v1.1, responders by treatment group)?
A: 3.81 (3.8-3.8) months

Q: And the “DOR, median (range)” value (advanced solid tumors [2]; RECIST v1.1, responders, all patients (SA and combination groups pooled))?
A: 13.77 (3.8-29.7) months

Q: And the “Overall median PFS” value (advanced solid tumors [2]; all patients, groups pooled)?
A: 1.7 months

Q: And the “Patients who discontinued study treatment due to progressive disease” value (advanced solid tumors [2]; by treatment group)?
A: 71.4%

Q: And the “Patients with at least one AE of any grade, regardless of relationship with LHC165 or spartalizumab” value ([3]; 40 of 45 patients, SA and combination groups pooled)?
A: 88.9%

Q: What about the “Most common non-SAE: anemia” value ([3]; 45 patients, groups pooled) of the same molecule?
A: 24.4%

Q: What about the “Most common non-SAE: pyrexia” value ([3]; 45 patients, groups pooled) of the same molecule?
A: 37.8%

Q: And the “Patients with at least one SAE, regardless of relationship” value ([3]; 45 patients, groups pooled)?
A: 22.2%

Q: What about the “SAE suspected to be related to LHC165 and spartalizumab: grade 3 pancreatitis” value ([3]; 45 patients, groups pooled) of the same molecule?
A: 2.2%

Q: What about the “SAE suspected to be related to the study drug: grade 3 pancreatitis, number of patients” value ([3]; 45 patients, groups pooled) of the same molecule?
A: 1 n

Q: And the “Patients with treatment-related AEs (TRAEs, all grades)” value ([3]; across all dose levels, 16 of 45 patients, groups pooled)?
A: 35.6%

Q: And the “Patients with non-SAEs (≥10%)” value ([3]; across all dose levels, 40 of 45 patients, groups pooled)?
A: 88.9%

Q: And the “Drug-related AE: asthenia” value ([3]; all 45 patients, groups pooled)?
A: 4.4%

Q: What about the “Drug-related AE: chills” value ([3]; all 45 patients, groups pooled) of the same molecule?
A: 11.1%

Q: What about the “Drug-related AE: pruritus” value ([3]; all 45 patients, groups pooled) of the same molecule?
A: 13.3%

Q: And the “Drug-related AE: pyrexia” value ([3]; all 45 patients, groups pooled)?
A: 22.2%

Q: And the “Asthenia, treatment-related AE” value [3, 13]?
A: 2 (4.4) n (%)

Q: What about the “Chills, treatment-related AE” value [3, 13] of the same molecule?
A: 5 (11.1) n (%)

Q: What about the “Pruritus, treatment-related AE” value [3, 13] of the same molecule?
A: 6 (13.3) n (%)

Q: And the “Pyrexia, treatment-related AE” value [3, 13]?
A: 10 (22.2) n (%)

Q: And the “TRAEs leading to discontinuation: pancreatitis” value (from here on “TRAEs leading to discontinuation”) [3, 13]?
A: 1 (2.2) n (%)

Q: What about the “≥1 AE suspected to be related to LHC165 or spartalizumab” value (from here on “≥1 AE suspected to be related”) [3, 13] of the same molecule?
A: 16 (35.6) n (%)

Q: What about the “Asthenia, treatment-related AE” value [3, 14] of the same molecule?
A: 0 n (%)

Q: And the “Chills, treatment-related AE” value [3, 14]?
A: 1 (4.8) n (%)

Q: And the “Pruritus, treatment-related AE” value [3, 14]?
A: 0 n (%)

Q: What about the “Pyrexia, treatment-related AE” value [3, 14] of the same molecule?
A: 2 (9.5) n (%)

Q: What about the “TRAEs leading to discontinuation” value [3, 14] of the same molecule?
A: 0 n (%)

Q: What about the “≥1 AE suspected to be related” value [3, 14] of the same molecule?
A: 2 (9.5) n (%)

Q: What about the “Patients with one or more TRAE” value ([3]; by treatment group (2 of 21; 14 of 24)) of the same molecule?
A: 9.5%

Q: What about the “Patients with at least one treatment permanent discontinuation by reason: adverse event” value ([3]; by treatment group (SA n = 21; combination n = 24)) of the same molecule?
A: 2 (9.5) n (%)

Q: What about the “Patients who discontinued study treatment due to AE” value ([3]; by treatment group, SA: hypotension, not related, combination: pancreatitis, DLT) of the same molecule?
A: 4.8%

Q: And the “Patients who discontinued study treatment due to death” value ([3]; by treatment group, not related to treatment (respiratory failure; fatal septic shock))?
A: 4.8%

Q: What about the “Asthenia, treatment-related AE” value [3, 15] of the same molecule?
A: 0 n (%)

Q: What about the “Chills, treatment-related AE” value [3, 15] of the same molecule?
A: 0 n (%)

Q: What about the “Pruritus, treatment-related AE” value [3, 15] of the same molecule?
A: 0 n (%)

Q: What about the “Pyrexia, treatment-related AE” value [3, 15] of the same molecule?
A: 0 n (%)

Q: What about the “TRAEs leading to discontinuation” value [3, 15] of the same molecule?
A: 1 (2.2) n (%)

Q: What about the “≥1 AE suspected to be related” value [3, 15] of the same molecule?
A: 0 n (%)

Q: What about the “Asthenia, treatment-related AE” value [3, 16] of the same molecule?
A: 0 n (%)

Q: What about the “Chills, treatment-related AE” value [3, 16] of the same molecule?
A: 0 n (%)

Q: What about the “Pruritus, treatment-related AE” value [3, 16] of the same molecule?
A: 0 n (%)

Q: What about the “Pyrexia, treatment-related AE” value [3, 16] of the same molecule?
A: 0 n (%)

Q: What about the “TRAEs leading to discontinuation” value [3, 16] of the same molecule?
A: 0 n (%)

Q: What about the “≥1 AE suspected to be related” value [3, 16] of the same molecule?
A: 0 n (%)

Q: And the “AE leading to dose interruption or dose adjustment: aspartate aminotransferase increased” value [3, 17]?
A: 4.4%

Q: And the “Patients with at least one AE leading to dose interruption or dose adjustment” value [3, 17]?
A: 11.1%

Q: What about the “Patients with at least one AE leading to treatment discontinuation” value [3, 17] of the same molecule?
A: 4.4%

Q: And the “AEs leading to dose interruption or dose adjustment, each of: alanine aminotransferase increased, fatigue, gastroesophageal reflux disease, hyponatremia, suspected COVID-19” value ([3]; overall, 45 patients, groups pooled, each term)?
A: 2.2%

Q: What about the “Dose dependence of Cmax and AUClast” value ([4]; 100-600 μg IT) of the same molecule?
A: increased in a dose-dependent manner

Q: And the “Accumulation in serum LHC165 after multiple IT injections” value ([4]; Cmax and AUClast between C1D1 and C2D15 comparable)?
A: No accumulation

Q: What about the “Drug–drug interaction between LHC165 and spartalizumab” value ([4]; comparable exposure between SA and combination groups) of the same molecule?
A: No evidence of drug–drug interaction

Q: And the “Overall median immune-related PFS (iPFS)” value (advanced solid tumors [5])?
A: 1.7 months

Q: And the “AEs specific to aluminum toxicity” value ([6]; LHC165 adsorbed to aluminum hydroxide)?
A: No AEs specific to aluminum toxicity were reported

Q: And the “Aluminum level, mean (standard deviation)” value ([6]; cycle 1 day 15 (C1D15))?
A: 0.24 (0.087) μmol/L

Q: What about the “Aluminum level, mean (standard deviation)” value ([6]; end of treatment) of the same molecule?
A: 0.30 (0.128) μmol/L

Q: And the “Maximum observed aluminum value during the study” value ([6]; mild elevation levels >1.85 μmol/L)?
A: 0.520 µmol

Q: For `CCCCCCCCCCCCCCCCCC(=O)NCCCCOn1c(CCCC)nc2c(N)nc3ccccc3c21` [MEDI9197], which Toxicities [7] is on record?
A: tolerable toxicities

B1: spartalizumab: humanized immunoglobulin G4 (IgG4) anti-programmed cell death protein-1 (anti–PD-1) monoclonal antibody (antibody, chains of the INN, looked up, V domains shown)
VH: EVQLVQSGAEVKKPGESLRISCKGSGYTFTTYWMHWVRQATGQGLEWMGNIYPGTGGSNFDEKFKNRVTITADKSTSTAYMELSSLRSEDTAVYYCTRWTTGTGAYWGQGTTVTVSS
VL: EIVLTQSPATLSLSPGERATLSCKSSQSLLDSGNQKNFLTWYQQKPGQAPRLLIYWASTRESGVPSRFSGSGSGTDFTFTISSLEAEDAATYYCQNDYSYPYTFGQGTKVEIK
Q: With B1 as the molecule, how does the “Overall response rate (ORR)” value [8] read?
A: 24%
